According to ChEMBL document CHEMBL4689842, “EUbOPEN Chemogenomics Library wave 1” (2021):

System: HEK-293T
Experiment: Multiplex assay against HEK293T;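 as to Population Tubulin-Different-Phenotype (%): share of the cells with healthy nuclei that show this phenotype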
Type: toxicity, cell-based
Conditions: human
How it was run: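 Live cells were stained at seeding with Hoechst33342, BioTracker Green Microtubule Cytoskeleton Dye, MitoTracker Red and Annexin V Alexa Fluor 680, then imaged on a CQ1 microscope at 37°C and 5% CO2 after compound addition. CellPathfinder machine-learning gating split cells into Hoechst high-intensity objects or normal cells. Normal cells were split into healthy, pyknosed or fragmented nuclei, and pyknosed cells into mitotic or apoptotic. Tubulin, mitochondrial-mass and membrane-permeability phenotypes are per cents of healthy-nucleus cells.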

[1] = 12 h, 1 µM, compound concentration 1 uM, replicate 1
[2] = 12 h, 1 µM, compound concentration 1 uM, replicate 2
[3] = 12 h, 10 µM, compound concentration 10 uM, replicate 1
[4] = 12 h, 10 µM, compound concentration 10 uM, replicate 2
[5] = 24 h, 1 µM, compound concentration 1 uM, replicate 1
[6] = 24 h, 1 µM, compound concentration 1 uM, replicate 2
[7] = 24 h, 10 µM, compound concentration 10 uM, replicate 1
[8] = 24 h, 10 µM, compound concentration 10 uM, replicate 2
[9] = 48 h, 1 µM, compound concentration 1 uM, replicate 1
[10] = 48 h, 1 µM, compound concentration 1 uM, replicate 2
[11] = 48 h, 10 µM, compound concentration 10 uM, replicate 1
[12] = 48 h, 10 µM, compound concentration 10 uM, replicate 2

How did the “Population Apoptotic (%)” value [1] turn out when `CC(C)Oc1ccccc1C(=O)Nc1ccccc1C(=O)Nc1cccc(S(=O)(=O)C(F)(F)F)c1` was run?
The value was 64%.

What about the “Population Fragmented Nuclei (%)” value [1] of the same compound?
Its value is 10%.

What about the “Population Healthy Nuclei (%)” value [1] of the same compound?
The value was 41%.

What about the “Population Hoechst High Intensity Objects (%)” value [1] of the same compound?
Its value is 14%.

What about the “Population Membrane Permeable-Phenotype (%)” value [1] of the same compound?
Its value is 3%.

And the “Population Mitochondria Different-Phenotype (%)” value [1]?
Its value is 90%.

What about the “Population Mitotic Cells (%)” value [1] of the same compound?
The value was 35%.

And the “Population Normal (%)” value [1]?
The value was 85%.

What about the “Population Pyknosed Nuclei (%)” value [1] of the same compound?
The value was 47%.

And the “Population Tubulin-Different-Phenotype (%)” value [1]?
The value was 77%.

And the “Total Cell Count” value [1]?
The value was 237.

What about the “Population Apoptotic (%)” value [2] of the same compound?
Its value is 34%.

What about the “Population Fragmented Nuclei (%)” value [2] of the same compound?
Its value is 7%.

And the “Population Healthy Nuclei (%)” value [2]?
The value was 37%.

What about the “Population Hoechst High Intensity Objects (%)” value [2] of the same compound?
The value was 6%.

And the “Population Membrane Permeable-Phenotype (%)” value [2]?
Its value is 8%.

What about the “Population Mitochondria Different-Phenotype (%)” value [2] of the same compound?
The value was 58%.

And the “Population Mitotic Cells (%)” value [2]?
The value was 65%.

And the “Population Normal (%)” value [2]?
Its value is 93%.

And the “Population Pyknosed Nuclei (%)” value [2]?
Its value is 55%.

What about the “Population Tubulin-Different-Phenotype (%)” value [2] of the same compound?
Its value is 76%.

What about the “Total Cell Count” value [2] of the same compound?
The value was 214.

And the “Population Fragmented Nuclei (%)” value [3]?
Its value is 11%.

What about the “Population Healthy Nuclei (%)” value [3] of the same compound?
The value was 31%.

What about the “Population Hoechst High Intensity Objects (%)” value [3] of the same compound?
Its value is 13%.

And the “Population Membrane Permeable-Phenotype (%)” value [3]?
Its value is 6%.

What about the “Population Mitochondria Different-Phenotype (%)” value [3] of the same compound?
The value was 91%.

And the “Population Mitotic Cells (%)” value [3]?
The value was 34%.

What about the “Population Normal (%)” value [3] of the same compound?
Its value is 87%.

What about the “Population Pyknosed Nuclei (%)” value [3] of the same compound?
Its value is 57%.

And the “Population Tubulin-Different-Phenotype (%)” value [3]?
The value was 87%.

What about the “Total Cell Count” value [3] of the same compound?
Its value is 300.

What about the “Population Apoptotic (%)” value [4] of the same compound?
Its value is 66%.

What about the “Population Fragmented Nuclei (%)” value [4] of the same compound?
Its value is 7%.

What about the “Population Healthy Nuclei (%)” value [4] of the same compound?
The value was 21%.

What about the “Population Hoechst High Intensity Objects (%)” value [4] of the same compound?
Its value is 4%.

What about the “Population Membrane Permeable-Phenotype (%)” value [4] of the same compound?
The value was 9%.

And the “Population Mitochondria Different-Phenotype (%)” value [4]?
The value was 71%.

What about the “Population Mitotic Cells (%)” value [4] of the same compound?
Its value is 33%.

And the “Population Normal (%)” value [4]?
The value was 95%.

What about the “Population Pyknosed Nuclei (%)” value [4] of the same compound?
The value was 71%.

And the “Population Tubulin-Different-Phenotype (%)” value [4]?
The value was 83%.

What about the “Total Cell Count” value [4] of the same compound?
Its value is 206.

And the “Population Apoptotic (%)” value [5]?
Its value is 64%.

What about the “Population Fragmented Nuclei (%)” value [5] of the same compound?
Its value is 16%.

And the “Population Healthy Nuclei (%)” value [5]?
Its value is 44%.

What about the “Population Hoechst High Intensity Objects (%)” value [5] of the same compound?
Its value is 14%.

What about the “Population Membrane Permeable-Phenotype (%)” value [5] of the same compound?
The value was 0%.

What about the “Population Mitochondria Different-Phenotype (%)” value [5] of the same compound?
The value was 90%.

What about the “Population Mitotic Cells (%)” value [5] of the same compound?
Its value is 35%.

And the “Population Normal (%)” value [5]?
The value was 85%.

What about the “Population Pyknosed Nuclei (%)” value [5] of the same compound?
Its value is 38%.

What about the “Population Tubulin-Different-Phenotype (%)” value [5] of the same compound?
Its value is 67%.

What about the “Total Cell Count” value [5] of the same compound?
The value was 263.

What about the “Population Apoptotic (%)” value [6] of the same compound?
The value was 42%.

What about the “Population Fragmented Nuclei (%)” value [6] of the same compound?
Its value is 8%.

What about the “Population Healthy Nuclei (%)” value [6] of the same compound?
The value was 50%.

And the “Population Hoechst High Intensity Objects (%)” value [6]?
The value was 3%.

And the “Population Membrane Permeable-Phenotype (%)” value [6]?
The value was 3%.

What about the “Population Mitochondria Different-Phenotype (%)” value [6] of the same compound?
Its value is 66%.

And the “Population Mitotic Cells (%)” value [6]?
Its value is 58%.

And the “Population Normal (%)” value [6]?
Its value is 96%.

And the “Population Pyknosed Nuclei (%)” value [6]?
Its value is 41%.

And the “Population Tubulin-Different-Phenotype (%)” value [6]?
Its value is 83%.

What about the “Total Cell Count” value [6] of the same compound?
Its value is 253.

What about the “Population Apoptotic (%)” value [7] of the same compound?
Its value is 61%.

What about the “Population Fragmented Nuclei (%)” value [7] of the same compound?
Its value is 18%.

And the “Population Healthy Nuclei (%)” value [7]?
The value was 31%.

What about the “Population Hoechst High Intensity Objects (%)” value [7] of the same compound?
Its value is 11%.

What about the “Population Membrane Permeable-Phenotype (%)” value [7] of the same compound?
The value was 4%.

What about the “Population Mitochondria Different-Phenotype (%)” value [7] of the same compound?
The value was 94%.

And the “Population Mitotic Cells (%)” value [7]?
Its value is 38%.

And the “Population Normal (%)” value [7]?
Its value is 88%.

What about the “Population Pyknosed Nuclei (%)” value [7] of the same compound?
Its value is 49%.

What about the “Population Tubulin-Different-Phenotype (%)” value [7] of the same compound?
The value was 77%.

And the “Total Cell Count” value [7]?
Its value is 332.

And the “Population Apoptotic (%)” value [8]?
The value was 78%.

What about the “Population Fragmented Nuclei (%)” value [8] of the same compound?
Its value is 7%.

What about the “Population Healthy Nuclei (%)” value [8] of the same compound?
The value was 25%.

What about the “Population Hoechst High Intensity Objects (%)” value [8] of the same compound?
The value was 3%.

And the “Population Membrane Permeable-Phenotype (%)” value [8]?
Its value is 9%.

What about the “Population Mitochondria Different-Phenotype (%)” value [8] of the same compound?
Its value is 84%.

What about the “Population Mitotic Cells (%)” value [8] of the same compound?
Its value is 21%.

And the “Population Normal (%)” value [8]?
The value was 96%.

What about the “Population Pyknosed Nuclei (%)” value [8] of the same compound?
Its value is 67%.

What about the “Population Tubulin-Different-Phenotype (%)” value [8] of the same compound?
Its value is 81%.

And the “Total Cell Count” value [8]?
The value was 217.

And the “Population Apoptotic (%)” value [9]?
The value was 63%.

And the “Population Fragmented Nuclei (%)” value [9]?
Its value is 19%.

And the “Population Healthy Nuclei (%)” value [9]?
Its value is 43%.

And the “Population Hoechst High Intensity Objects (%)” value [9]?
The value was 16%.

And the “Population Membrane Permeable-Phenotype (%)” value [9]?
The value was 2%.

And the “Population Mitochondria Different-Phenotype (%)” value [9]?
Its value is 66%.

And the “Population Mitotic Cells (%)” value [9]?
The value was 36%.

And the “Population Normal (%)” value [9]?
Its value is 83%.

And the “Population Pyknosed Nuclei (%)” value [9]?
The value was 36%.

What about the “Population Tubulin-Different-Phenotype (%)” value [9] of the same compound?
Its value is 50%.

And the “Total Cell Count” value [9]?
The value was 286.

What about the “Population Apoptotic (%)” value [10] of the same compound?
Its value is 25%.

And the “Population Fragmented Nuclei (%)” value [10]?
Its value is 6%.

What about the “Population Healthy Nuclei (%)” value [10] of the same compound?
The value was 73%.

What about the “Population Hoechst High Intensity Objects (%)” value [10] of the same compound?
The value was 5%.

And the “Population Membrane Permeable-Phenotype (%)” value [10]?
Its value is 3%.

And the “Population Mitochondria Different-Phenotype (%)” value [10]?
The value was 46%.

And the “Population Mitotic Cells (%)” value [10]?
The value was 74%.

And the “Population Normal (%)” value [10]?
Its value is 94%.

What about the “Population Pyknosed Nuclei (%)” value [10] of the same compound?
Its value is 19%.

What about the “Population Tubulin-Different-Phenotype (%)” value [10] of the same compound?
Its value is 74%.

What about the “Total Cell Count” value [10] of the same compound?
The value was 393.

What about the “Population Apoptotic (%)” value [11] of the same compound?
The value was 59%.

And the “Population Fragmented Nuclei (%)” value [11]?
The value was 35%.

What about the “Population Healthy Nuclei (%)” value [11] of the same compound?
The value was 30%.

What about the “Population Hoechst High Intensity Objects (%)” value [11] of the same compound?
Its value is 13%.

And the “Population Membrane Permeable-Phenotype (%)” value [11]?
Its value is 3%.

What about the “Population Mitochondria Different-Phenotype (%)” value [11] of the same compound?
The value was 89%.

What about the “Population Mitotic Cells (%)” value [11] of the same compound?
The value was 40%.

And the “Population Normal (%)” value [11]?
Its value is 86%.

And the “Population Pyknosed Nuclei (%)” value [11]?
The value was 34%.

What about the “Population Tubulin-Different-Phenotype (%)” value [11] of the same compound?
The value was 50%.

And the “Total Cell Count” value [11]?
The value was 401.

And the “Population Apoptotic (%)” value [12]?
Its value is 58%.

What about the “Population Fragmented Nuclei (%)” value [12] of the same compound?
The value was 16%.

What about the “Population Healthy Nuclei (%)” value [12] of the same compound?
The value was 26%.

What about the “Population Hoechst High Intensity Objects (%)” value [12] of the same compound?
The value was 5%.

What about the “Population Membrane Permeable-Phenotype (%)” value [12] of the same compound?
Its value is 15%.

What about the “Population Mitochondria Different-Phenotype (%)” value [12] of the same compound?
The value was 64%.

And the “Population Mitotic Cells (%)” value [12]?
The value was 41%.

And the “Population Normal (%)” value [12]?
Its value is 94%.

And the “Population Pyknosed Nuclei (%)” value [12]?
Its value is 56%.

What about the “Population Tubulin-Different-Phenotype (%)” value [12] of the same compound?
The value was 79%.

What about the “Total Cell Count” value [12] of the same compound?
The value was 251.
